Results reported in ChEMBL document CHEMBL4152247, “Discovery of novel 2,4-diarylaminopyrimidine derivatives as potent and selective epidermal growth factor receptor (EGFR) inhibitors against L858R/T790M resistance mutation” (Eur J Med Chem, 2018).
The source made the active and inactive calls. The rule behind the calls is not given here.

Experiments:
[1] = target: Epidermal growth factor receptor (Homo sapiens, UniProt P00533, L858R/T790M); assay: Inhibition of recombinant human GST-tagged EGFR T790M/L858R double mutant expressed in baculovirus expression system using poly (Glu, Tyr) 4:1 as substrate after 1 hr by ELISA
[2] = organism: Homo sapiens; assay: Selectivity ratio of IC50 for recombinant human GST-tagged wild type EGFR to IC50 for recombinant human GST-tagged EGFR T790M/L858R double mutant
[3] = target: T1, Epidermal growth factor receptor (Homo sapiens, UniProt P00533); assay: Inhibition of recombinant human GST-tagged wild type EGFR expressed in baculovirus expression system using poly (Glu, Tyr) 4:1 as substrate after 1 hr by ELISA
[4] = test system: A-431; assay: Antiproliferative activity against wild type EGFR expressing human A431 cells after 72 hrs by SRB assay; assay type: cell-based; conditions: A-431, 72 h
In short: (§1)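 SRB assay: cells seeded at 5×10^3 per well for 24 h, then exposed to serial dilutions for 72 h. DMSO stocks were 10.0 mg/ml. Cells were fixed with 10% TCA at 4 °C for 1 h and stained 15 min with 4 mg/mL SRB in 1% acetic acid. Absorbance was read at 515 nm. Inhibition was taken as [1-(A515 treated/A515 control)]×100%. IC50 was obtained by the logit method, averaging at least three independent experiments.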

[5] = test system: NCI-H1975; assay: Antiproliferative activity against EGFR T790M/L858R double mutant expressing human NCI-H1975 cells after 72 hrs by SRB assay; assay type: functional, cell-based; conditions: NCI-H1975, 72 h; in short: as §1
[6] = organism: Homo sapiens; assay: Selectivity index, ratio of IC50 for wild type EGFR expressing human A431 cells to IC50 for EGFR T790M/L858R double mutant expressing human NCI-H1975 cells
[7] = test system: Epidermal growth factor receptor (Homo sapiens), P00533 [L858R,T790M]; assay: Inhibition of EGF-induced EGFR T790M/L858R double mutant in human NCI-H1975 cells assessed as decrease in AKT phosphorylation preincubated for 2 hrs followed by EGF induction and measured after 10 mins by Western blot analysis; assay type: cell-based
In short: (§2)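 Cells were treated with or without compound for 2 h, then stimulated with 50 ng/ml EGF for 10 min. They were lysed in SDS lysis buffer for Western blot. Blots were probed for p-EGFR, EGFR, p-ERK, ERK, p-AKT and AKT, with tubulin as reference.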

[8] = test system: Mus musculus; assay: In vivo inhibition of wild type EGFR phosphorylation in tumor of BALB/c athymic nude mouse xenografted with human A431 cells at 10 mg/kg, po bid for 21 days; conditions: 504 h
[9] = test system: A431 (Homo sapiens); assay: Antitumor activity against wild type EGFR expressing human A431 cells xenografted in BALB/c athymic nude mouse assessed as tumor growth inhibition at 20 mg/kg, po bid for 21 days relative to vehicle-treated control; conditions: in vivo, 504 h
[10] = test system: Mus musculus; assay: In vivo inhibition of wild type EGFR phosphorylation in tumor of BALB/c athymic nude mouse xenografted with human A431 cells assessed as decrease in Akt phosphorylation at 10 mg/kg, po bid for 21 days; conditions: 504 h
[11] = test system: Mus musculus; assay: In vivo inhibition of EGFR T790M/L858R double mutant phosphorylation in tumor of BALB/c athymic nude mouse xenografted with human NCI-H1975 cells assessed as decrease in Akt phosphorylation at 10 mg/kg, po bid for 21 days; assay type: functional, organism-based
In short: (§3)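 Western blot of NCI-H1975 xenograft tumors from mice given 10 mg/kg orally twice daily. Phospho-EGFR and phospho-Akt were quantified against the vehicle control group. Significance was set at p < 0.05.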

[12] = target: T1, Epidermal growth factor receptor; assay: Inhibition of EGF-induced wild type EGFR phosphorylation in human A431 cells at 0.1 to 1000 nM preincubated for 2 hrs followed by EGF induction and measured after 10 mins by Western blot analysis; assay type: cell-based; conditions: 1 µM; in short: as §2
[13] = test system: Epidermal growth factor receptor (Homo sapiens), P00533 [L858R,T790M]; assay: Inhibition of EGF-induced EGFR T790M/L858R double mutant in human NCI-H1975 cells assessed as decrease in ERK phosphorylation preincubated for 2 hrs followed by EGF induction and measured after 10 mins by Western blot analysis; assay type: cell-based; in short: as §2
[14] = test system: Mus musculus; assay: In vivo inhibition of EGFR T790M/L858R double mutant phosphorylation in tumor of BALB/c athymic nude mouse xenografted with human NCI-H1975 cells at 10 mg/kg, po bid for 21 days; assay type: functional, organism-based; in short: as §3
[15] = test system: Mus musculus; assay: Toxicity in BALB/c athymic nude mouse xenografted with wild type EGFR expressing human A431 cells assessed as body weight loss at 10 to 20 mg/kg, po bid for 21 days; conditions: in vivo, 504 h
[16] = test system: Mus musculus; assay: Toxicity in BALB/c athymic nude mouse xenografted with EGFR T790M/L858R double mutant expressing human NCI-H1975 cells assessed as body weight loss at 10 to 20 mg/kg, po bid for 21 days; assay type: organism-based; conditions: in vivo, 504 h
[17] = test system: Epidermal growth factor receptor (Homo sapiens), P00533 [L858R,T790M]; assay: Inhibition of EGF-induced EGFR T790M/L858R double mutant phosphorylation in human NCI-H1975 cells preincubated for 2 hrs followed by EGF induction and measured after 10 mins by Western blot analysis; assay type: cell-based; in short: as §2
[18] = test system: NCI-H1975; assay: Antitumor activity against EGFR T790M/L858R double mutant expressing human NCI-H1975 cells xenografted in po dosed BALB/c athymic nude mouse assessed as tumor growth inhibition administered as bid for 21 days; assay type: functional, organism-based
[19] = test system: NCI-H1975; assay: Antitumor activity against EGFR T790M/L858R double mutant expressing human NCI-H1975 cells xenografted in BALB/c athymic nude mouse assessed as tumor growth inhibition at 10 mg/kg, po bid for 21 days; assay type: functional, organism-based
In short: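 5×10^6 NCI-H1975 cells injected subcutaneously into the right flank of athymic mice. At tumour volume 100-300 mm³, mice were randomised (n = 6 per group) to vehicle or drug. Drug given orally twice daily. Tumour size and body weight were measured on set days, with volume = length×width²/2. Results are group means with SEM.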

Chain of Epidermal growth factor receptor (Homo sapiens, UniProt P00533, L858R/T790M) (P00533 25-1210 T790M/L858R limits assumed): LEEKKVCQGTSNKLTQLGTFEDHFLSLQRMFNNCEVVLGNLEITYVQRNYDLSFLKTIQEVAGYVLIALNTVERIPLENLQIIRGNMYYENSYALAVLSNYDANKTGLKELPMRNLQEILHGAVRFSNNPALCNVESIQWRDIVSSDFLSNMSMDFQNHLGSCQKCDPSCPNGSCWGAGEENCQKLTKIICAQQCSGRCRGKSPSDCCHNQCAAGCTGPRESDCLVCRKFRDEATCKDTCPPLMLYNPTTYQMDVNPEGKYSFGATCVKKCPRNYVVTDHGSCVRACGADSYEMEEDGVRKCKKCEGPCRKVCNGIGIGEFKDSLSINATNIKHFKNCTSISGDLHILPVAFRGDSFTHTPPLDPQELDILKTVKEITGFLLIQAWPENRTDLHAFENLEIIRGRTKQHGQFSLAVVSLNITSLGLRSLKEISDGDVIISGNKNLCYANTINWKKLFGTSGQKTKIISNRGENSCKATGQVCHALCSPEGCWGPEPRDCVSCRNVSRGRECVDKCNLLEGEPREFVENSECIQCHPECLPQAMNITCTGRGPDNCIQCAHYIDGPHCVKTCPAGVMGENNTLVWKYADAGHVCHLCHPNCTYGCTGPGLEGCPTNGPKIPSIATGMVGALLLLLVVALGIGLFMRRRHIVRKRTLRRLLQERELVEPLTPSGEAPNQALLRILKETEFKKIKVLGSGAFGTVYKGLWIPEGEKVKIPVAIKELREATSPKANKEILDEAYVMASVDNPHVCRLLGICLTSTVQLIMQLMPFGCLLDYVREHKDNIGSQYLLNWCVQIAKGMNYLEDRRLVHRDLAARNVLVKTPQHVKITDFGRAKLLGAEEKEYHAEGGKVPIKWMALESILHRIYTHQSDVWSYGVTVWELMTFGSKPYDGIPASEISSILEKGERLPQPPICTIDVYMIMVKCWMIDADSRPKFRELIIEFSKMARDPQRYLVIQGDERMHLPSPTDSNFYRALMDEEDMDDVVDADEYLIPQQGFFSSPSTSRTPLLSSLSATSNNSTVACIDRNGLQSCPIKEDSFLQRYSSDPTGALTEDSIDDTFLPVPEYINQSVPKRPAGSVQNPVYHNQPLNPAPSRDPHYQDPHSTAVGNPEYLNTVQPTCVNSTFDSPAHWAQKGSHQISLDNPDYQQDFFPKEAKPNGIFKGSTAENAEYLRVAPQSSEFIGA
T1 sequence (P00533 whole entry): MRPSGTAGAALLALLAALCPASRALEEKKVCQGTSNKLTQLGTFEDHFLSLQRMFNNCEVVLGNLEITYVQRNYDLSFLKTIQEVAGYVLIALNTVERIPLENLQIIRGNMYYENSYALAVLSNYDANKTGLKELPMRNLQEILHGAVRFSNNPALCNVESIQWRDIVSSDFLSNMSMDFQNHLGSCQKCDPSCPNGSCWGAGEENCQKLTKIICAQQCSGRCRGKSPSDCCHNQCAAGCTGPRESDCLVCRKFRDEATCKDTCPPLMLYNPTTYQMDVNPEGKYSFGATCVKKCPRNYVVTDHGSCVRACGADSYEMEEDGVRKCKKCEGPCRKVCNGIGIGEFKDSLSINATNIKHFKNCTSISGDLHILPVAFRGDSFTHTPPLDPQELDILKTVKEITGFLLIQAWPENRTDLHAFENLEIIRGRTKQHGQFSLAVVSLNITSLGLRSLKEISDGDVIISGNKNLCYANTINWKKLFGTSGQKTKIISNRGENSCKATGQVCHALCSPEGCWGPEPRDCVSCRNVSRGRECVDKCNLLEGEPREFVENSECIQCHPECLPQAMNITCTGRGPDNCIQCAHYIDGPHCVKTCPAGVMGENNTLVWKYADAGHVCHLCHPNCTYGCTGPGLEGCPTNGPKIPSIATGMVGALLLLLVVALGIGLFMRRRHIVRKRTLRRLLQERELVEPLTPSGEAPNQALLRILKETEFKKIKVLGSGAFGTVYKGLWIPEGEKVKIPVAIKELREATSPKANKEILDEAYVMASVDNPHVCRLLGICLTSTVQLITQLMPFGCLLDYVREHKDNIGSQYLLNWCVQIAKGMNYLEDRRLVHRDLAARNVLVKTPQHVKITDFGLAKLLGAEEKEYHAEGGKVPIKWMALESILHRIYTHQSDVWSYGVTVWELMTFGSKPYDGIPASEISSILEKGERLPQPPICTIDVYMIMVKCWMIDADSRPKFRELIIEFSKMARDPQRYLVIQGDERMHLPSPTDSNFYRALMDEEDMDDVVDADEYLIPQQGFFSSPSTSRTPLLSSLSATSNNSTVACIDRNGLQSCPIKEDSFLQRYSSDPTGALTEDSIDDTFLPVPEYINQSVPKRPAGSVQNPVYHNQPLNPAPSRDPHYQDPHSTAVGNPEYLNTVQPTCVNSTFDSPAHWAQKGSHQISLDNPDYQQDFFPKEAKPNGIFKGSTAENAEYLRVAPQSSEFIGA
Chain of Epidermal growth factor receptor (Homo sapiens), P00533 [L858R,T790M] (P00533 whole entry T790M/L858R, looked up): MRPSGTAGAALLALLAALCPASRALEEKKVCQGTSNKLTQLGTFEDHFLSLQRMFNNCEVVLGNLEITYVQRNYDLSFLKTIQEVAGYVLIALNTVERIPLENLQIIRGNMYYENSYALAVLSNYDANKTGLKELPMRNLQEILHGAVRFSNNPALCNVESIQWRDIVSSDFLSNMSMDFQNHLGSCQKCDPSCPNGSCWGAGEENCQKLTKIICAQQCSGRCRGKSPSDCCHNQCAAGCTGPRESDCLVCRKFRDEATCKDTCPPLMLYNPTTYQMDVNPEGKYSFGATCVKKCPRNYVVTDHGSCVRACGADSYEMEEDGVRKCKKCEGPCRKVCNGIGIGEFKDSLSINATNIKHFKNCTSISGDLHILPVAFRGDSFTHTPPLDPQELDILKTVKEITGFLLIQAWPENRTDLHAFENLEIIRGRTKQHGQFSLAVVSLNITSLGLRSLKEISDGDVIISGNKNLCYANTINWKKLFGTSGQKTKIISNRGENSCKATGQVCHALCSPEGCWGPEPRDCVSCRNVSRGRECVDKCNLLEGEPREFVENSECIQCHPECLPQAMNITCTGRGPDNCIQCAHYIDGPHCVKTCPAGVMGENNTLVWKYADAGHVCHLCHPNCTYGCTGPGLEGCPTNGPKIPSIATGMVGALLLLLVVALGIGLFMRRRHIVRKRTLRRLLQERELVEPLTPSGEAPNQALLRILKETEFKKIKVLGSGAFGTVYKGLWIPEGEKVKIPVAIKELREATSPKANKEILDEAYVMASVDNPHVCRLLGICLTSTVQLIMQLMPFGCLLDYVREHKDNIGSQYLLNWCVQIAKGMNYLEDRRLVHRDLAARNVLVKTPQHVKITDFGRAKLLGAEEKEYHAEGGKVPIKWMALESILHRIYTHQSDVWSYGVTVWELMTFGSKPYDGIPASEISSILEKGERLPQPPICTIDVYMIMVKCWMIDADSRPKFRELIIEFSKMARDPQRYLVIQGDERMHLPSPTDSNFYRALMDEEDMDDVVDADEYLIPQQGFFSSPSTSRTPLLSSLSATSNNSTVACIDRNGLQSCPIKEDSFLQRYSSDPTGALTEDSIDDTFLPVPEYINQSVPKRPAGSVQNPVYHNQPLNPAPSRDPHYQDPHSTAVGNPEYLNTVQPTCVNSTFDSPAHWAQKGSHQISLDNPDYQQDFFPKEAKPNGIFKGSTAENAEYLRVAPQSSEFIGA

C=CC(=O)Nc1cc(Nc2nccc(Nc3ccccc3-n3nccn3)n2)c(OC)cc1N(C)CCN(C)C
IC50 [1]: 33.1 nM | Ratio IC50 [2]: 8 | IC50 [3]: 281 nM

C=CC(=O)Nc1cc(Nc2nccc(Nc3ccccc3-c3ncn(C)n3)n2)c(OC)cc1N(C)CCN(C)C
IC50 [4]: 1500 nM | IC50 [1]: 7.7 nM | IC50 [5]: 74 nM | Ratio IC50 [6]: 20 | Ratio IC50 [2]: 86 | IC50 [3]: 660 nM

C=CC(=O)Nc1cc(Nc2nccc(Nc3ccccc3-c3ccn(C)n3)n2)c(OC)cc1N1CCOCC1
IC50 [1]: > 1000 nM | IC50 [3]: > 1000 nM

C=CC(=O)Nc1cc(Nc2nccc(Nc3ccccc3-n3cccn3)n2)c(OC)cc1N1CCN(C)CC1
IC50 [1]: 143 nM | IC50 [3]: > 1000 nM

C=CC(=O)Nc1cc(Nc2nccc(Nc3ccccc3-n3cccn3)n2)c(OC)cc1N1CCOCC1
IC50 [1]: > 1000 nM | IC50 [3]: > 1000 nM

C=CC(=O)Nc1cc(Nc2nccc(Nc3ccccc3-n3nccn3)n2)c(OC)cc1N1CCOCC1
IC50 [1]: 838 nM | IC50 [3]: > 1000 nM

C=CC(=O)Nc1cc(Nc2nccc(Nc3ccccc3-c3ccn(C)n3)n2)c(OC)cc1N1CCC(N(C)C)CC1
IC50 [1]: 38.5 nM | IC50 [3]: > 1000 nM

C=CC(=O)Nc1cc(Nc2nccc(Nc3ccccc3-n3cccn3)n2)c(OC)cc1N(C)CCN(C)C
IC50 [4]: 10100 nM | IC50 [1]: 4.1 nM | IC50 [5]: 68 nM | Ratio IC50 [6]: 148 | Ratio IC50 [2]: 158 | IC50 [3]: 648 nM

C=CC(=O)Nc1cc(Nc2nccc(Nc3ccccc3-c3ccn(C)n3)n2)c(OC)cc1OCCN(C)C
IC50 [4]: 1580 nM | IC50 [1]: 16.4 nM | IC50 [5]: 85 nM | Ratio IC50 [6]: 18 | Ratio IC50 [2]: 19 | IC50 [3]: 317 nM

C=CC(=O)Nc1cc(Nc2nccc(Nc3ccccc3-n3nccn3)n2)c(OC)cc1N1CCN(C)CC1
IC50 [1]: 175 nM | IC50 [3]: > 1000 nM

C=CC(=O)Nc1cc(Nc2nccc(Nc3ccccc3-n3nccn3)n2)c(OC)cc1N1CCC(N(C)C)CC1
IC50 [4]: 2760 nM | IC50 [1]: 202 nM | IC50 [5]: 70 nM | Ratio IC50 [6]: 39 | IC50 [3]: > 1000 nM

C=CC(=O)Nc1cc(Nc2nccc(Nc3ccccc3-c3ccn(C)n3)n2)c(OC)cc1N(C)CCN(C)C
IC50 [4]: 7370 nM | IC50 [1]: 4.1 nM | inhibition [7]: Dose-dependent effect | inhibition (INH) [8]: Not Active | IC50 [5]: 59 nM | Ratio IC50 [6]: 124 | TGI [9]: < 20% | inhibition (INH) [10]: Not Active | Ratio IC50 [2]: 85 | inhibition [11]: Active | IC50 [3]: 350 nM | inhibition (INH) [12]: Not Active | inhibition [13]: Dose-dependent effect | inhibition [14]: Active | Activity [15]: Non-Toxic | Activity [16]: Non-Toxic | inhibition [17]: Dose-dependent effect | TGI [18]: Dose-dependent effect

C=CC(=O)Nc1cc(Nc2nccc(-c3cn(C)c4ccccc34)n2)c(OC)cc1N(C)CCN(C)C [OSIMERTINIB]
IC50 [4]: […] | IC50 [5]: […] | TGI [19]: Active

C=CC(=O)Nc1cc(Nc2nccc(Nc3ccccc3-c3ccn(C)n3)n2)c(OC)cc1N1CCN(C)CC1
IC50 [1]: > 1000 nM | IC50 [3]: > 1000 nM
